Measurements taken from paper PMC11847724 (Neoplasia (New York, N.Y.), 2025).
Read-outs that look alike come from different tables or passages of the source.

What was measured:
FAK = settings: preclinical studies ref 9, 10; cited from earlier work
[1] = all tested species ref 9; cited from earlier work
ALK = settings: preclinical studies ref 9, 10; cited from earlier work
[2] = tested on: ALK- and FAK-driven xenograft models; settings: multiple ALK- and FAK-driven xenograft models ref 9, 10; cited from earlier work
[3] = tested on: advanced or metastatic solid tumors; experiment: Tumor response by RECIST v1.1; assay type: in vivo, human; settings: RECIST v1.1, all doses
Outline: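 Participants received daily oral test compound at 25 to 700 mg/day in 28-day cycles. Best observed response was listed per participant without statistical analysis.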

[4] = tested on: participants with advanced or metastatic solid tumors; assay type: in vivo, human
Outline: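 Open-label, first-in-human 3 + 3 escalation in adults with recurrent, locally advanced or metastatic solid tumors lacking standard therapy. Test compound was given orally once daily from 25 up to 700 mg/day (modified Fibonacci steps) in 28-day cycles for 6 to 8 cycles, with no intrapatient escalation. The safety population was everyone dosed at least once. AEs were coded by MedDRA and graded by NCI CTCAE v4.03. DLT was assessed in cycle 1, and MTD was the highest dose with DLT in under one-third of a cohort.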

CNC(=O)c1ccccc1Nc1nc(Nc2ccc3c(c2OC)CCC[C@H](N2CCN(CCO)CC2)C3)ncc1Cl [ESK-440]
potency (FAK): low nanomolar | oral bioavailability [1]: acceptable | potency (ALK): low nanomolar | antitumor efficacy [2]: dose-dependent antitumor efficacy | best overall response: stable disease [3]: 7 participants | complete or partial response [3]: No participant | AE: Cough ([4]; 25 mg/day (n = 3)): 1 (33) Number (%) of participants | AE: Decreased appetite ([4]; 25 mg/day (n = 3)): 0 Number (%) of participants | AE: Diarrhea ([4]; 25 mg/day (n = 3)): 1 (33) Number (%) of participants | AE: Edema peripheral ([4]; 25 mg/day (n = 3)): 0 Number (%) of participants | AE: Fatigue ([4]; 25 mg/day (n = 3)): 0 Number (%) of participants | AE: Nausea ([4]; 25 mg/day (n = 3)): 1 (33) Number (%) of participants | AE: Pyrexia ([4]; 25 mg/day (n = 3)): 0 Number (%) of participants | AE: Vomiting ([4]; 25 mg/day (n = 3)): 0 Number (%) of participants | Any AE ([4]; 25 mg/day (n = 3)): 3 (100) Number (%) of participants | Deaths ([4]; 25 mg/day (n = 3)): 1 (33) Number (%) of participants | Grade 3-5 AE ([4]; 25 mg/day (n = 3)): 3 (100) Number (%) of participants | Other serious AEs ([4]; 25 mg/day (n = 3)): 2 (67) Number (%) of participants | Treatment-related AE ([4]; 25 mg/day (n = 3)): 1 (33) Number (%) of participants | Withdrawn from treatment due to AE ([4]; 25 mg/day (n = 3)): 1 (33) Number (%) of participants | AE: Cough ([4]; 50 mg/day (n = 3)): 0 Number (%) of participants | AE: Decreased appetite ([4]; 50 mg/day (n = 3)): 0 Number (%) of participants | AE: Diarrhea ([4]; 50 mg/day (n = 3)): 0 Number (%) of participants | AE: Edema peripheral ([4]; 50 mg/day (n = 3)): 0 Number (%) of participants | AE: Fatigue ([4]; 50 mg/day (n = 3)): 1 (33) Number (%) of participants | AE: Nausea ([4]; 50 mg/day (n = 3)): 1 (33) Number (%) of participants | AE: Pyrexia ([4]; 50 mg/day (n = 3)): 1 (33) Number (%) of participants | AE: Vomiting ([4]; 50 mg/day (n = 3)): 0 Number (%) of participants | Any AE ([4]; 50 mg/day (n = 3)): 2 (67) Number (%) of participants | Deaths ([4]; 50 mg/day (n = 3)): 0 Number (%) of participants | Grade 3-5 AE ([4]; 50 mg/day (n = 3)): 1 (33) Number (%) of participants | Other serious AEs ([4]; 50 mg/day (n = 3)): 1 (33) Number (%) of participants | Treatment-related AE ([4]; 50 mg/day (n = 3)): 1 (33) Number (%) of participants | Withdrawn from treatment due to AE ([4]; 50 mg/day (n = 3)): 0 Number (%) of participants | AE: Cough ([4]; 100 mg/day (n = 4)): 0 Number (%) of participants | AE: Decreased appetite ([4]; 100 mg/day (n = 4)): 0 Number (%) of participants | AE: Diarrhea ([4]; 100 mg/day (n = 4)): 0 Number (%) of participants | AE: Edema peripheral ([4]; 100 mg/day (n = 4)): 1 (25) Number (%) of participants | AE: Fatigue ([4]; 100 mg/day (n = 4)): 3 (75) Number (%) of participants | AE: Nausea ([4]; 100 mg/day (n = 4)): 0 Number (%) of participants | AE: Pyrexia ([4]; 100 mg/day (n = 4)): 1 (25) Number (%) of participants | AE: Vomiting ([4]; 100 mg/day (n = 4)): 0 Number (%) of participants | Any AE ([4]; 100 mg/day (n = 4)): 4 (100) Number (%) of participants | Deaths ([4]; 100 mg/day (n = 4)): 1 (25) Number (%) of participants | Grade 3-5 AE ([4]; 100 mg/day (n = 4)): 2 (50) Number (%) of participants | Other serious AEs ([4]; 100 mg/day (n = 4)): 2 (50) Number (%) of participants | Treatment-related AE ([4]; 100 mg/day (n = 4)): 2 (50) Number (%) of participants | Withdrawn from treatment due to AE ([4]; 100 mg/day (n = 4)): 1 (25) Number (%) of participants | AE: Cough ([4]; 150 mg/day (n = 3)): 1 (33) Number (%) of participants | AE: Decreased appetite ([4]; 150 mg/day (n = 3)): 1 (33) Number (%) of participants | AE: Diarrhea ([4]; 150 mg/day (n = 3)): 1 (33) Number (%) of participants | AE: Edema peripheral ([4]; 150 mg/day (n = 3)): 1 (33) Number (%) of participants | AE: Fatigue ([4]; 150 mg/day (n = 3)): 2 (67) Number (%) of participants | AE: Nausea ([4]; 150 mg/day (n = 3)): 0 Number (%) of participants | AE: Pyrexia ([4]; 150 mg/day (n = 3)): 1 (33) Number (%) of participants | AE: Vomiting ([4]; 150 mg/day (n = 3)): 0 Number (%) of participants | Any AE ([4]; 150 mg/day (n = 3)): 3 (100) Number (%) of participants | Deaths ([4]; 150 mg/day (n = 3)): 0 Number (%) of participants | Grade 3-5 AE ([4]; 150 mg/day (n = 3)): 1 (33) Number (%) of participants | Other serious AEs ([4]; 150 mg/day (n = 3)): 1 (33) Number (%) of participants | Treatment-related AE ([4]; 150 mg/day (n = 3)): 3 (100) Number (%) of participants | Withdrawn from treatment due to AE ([4]; 150 mg/day (n = 3)): 0 Number (%) of participants | AE: Cough ([4]; 250 mg/day (n = 4)): 1 (25) Number (%) of participants | AE: Decreased appetite ([4]; 250 mg/day (n = 4)): 2 (50) Number (%) of participants | AE: Diarrhea ([4]; 250 mg/day (n = 4)): 2 (50) Number (%) of participants | AE: Edema peripheral ([4]; 250 mg/day (n = 4)): 2 (50) Number (%) of participants | AE: Fatigue ([4]; 250 mg/day (n = 4)): 3 (75) Number (%) of participants | AE: Nausea ([4]; 250 mg/day (n = 4)): 3 (75) Number (%) of participants | AE: Pyrexia ([4]; 250 mg/day (n = 4)): 0 Number (%) of participants | AE: Vomiting ([4]; 250 mg/day (n = 4)): 3 (75) Number (%) of participants | Any AE ([4]; 250 mg/day (n = 4)): 4 (100) Number (%) of participants | Deaths ([4]; 250 mg/day (n = 4)): 1 (25) Number (%) of participants | Grade 3-5 AE ([4]; 250 mg/day (n = 4)): 1 (25) Number (%) of participants | Other serious AEs ([4]; 250 mg/day (n = 4)): 1 (25) Number (%) of participants | Treatment-related AE ([4]; 250 mg/day (n = 4)): 4 (100) Number (%) of participants | Withdrawn from treatment due to AE ([4]; 250 mg/day (n = 4)): 0 Number (%) of participants | AE: Cough ([4]; 350 mg/day (n = 4)): 1 (25) Number (%) of participants
